From ChEMBL document CHEMBL3872271, “Identification and validation of small molecule modulators of the NusB-NusE interaction” (Bioorg Med Chem Lett, 2017) come the findings set out here.

Usually inhibition stands for the drop in the measured response relative to a control, in per cent. A high value points to a strong effect. By IC50 is commonly meant the midpoint of a concentration-inhibition curve. The low end stands for inhibition by little substance, the high end for a need for much substance.

One assay concerns Escherichia coli. Put plainly: Growth inhibition of Escherichia coli DH5alpha at 200 uM measured every 10 mins for 16 hrs. The class given is functional. As to conditions: DH5[alpha], read-out: GI. The procedure, abridged:
(§1)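 Cells grown at 37 °C in LB with shaking to OD 0.6–0.7 AU, then added to LB containing compound (50 mM DMSO stocks, serially diluted to 200 μM). Plates incubated at 37 °C, 200 rpm. OD600 was read every 10 min for 16 h with LB as blank. Triplicates, with growth compared to cells given equal DMSO.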

Assay [1] concerns Bacillus subtilis. The assay is described as follows: Inhibition of Bacillus subtilis full length NusB/GST-tagged NusE interaction at 25 uM preincubated with NusE for 15 mins followed by incubation with NusB for 1 hr by ELISA. The procedure, abridged:
(§2)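 Wells coated overnight at 4 °C with purified full-length B. subtilis NusB (250 nM in PBS), then blocked with 1% BSA/PBS for 2 h at RT. Inhibitor preincubated with GST-NusE (200 nM) for 15 min at 37 °C, then added to wells for 1 h at RT. Bound NusE detected with rabbit anti-GST (1:2000), goat anti-rabbit HRP (1:2000) and TMB (6 min, 37 °C), read at OD 600 nm.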
On the technique in general: An ELISA detects its analyte on a solid surface through an enzyme-linked reagent.

Assay [2] in a line: Inhibition of Bacillus subtilis full length NusB/GST-tagged NusE preincubated with NusE for 15 mins followed by incubation with NusB for 1 hr by ELISA. The procedure, abridged: as §2
Assay [3] concerns Bacillus subtilis. The assay is described as follows: Growth inhibition of Bacillus subtilis at 200 uM measured every 10 mins for 16 hrs. The format is functional. As to conditions: read-out: GI. The procedure, abridged:
as §1

Turning to `COc1ccc(-c2cc(-c3ccc(OC)c(OC)c3)nc(NS(=O)(=O)c3ccc(NC(C)=O)cc3)n2)c(OC)c1`, the inhibition of growth at 200 µM in the assay with Escherichia coli came to 21%; in the assay on Bacillus subtilis [3], 9%. In the assay with Bacillus subtilis [1], this compound came in with an inhibition of 88%. In assay [2], this compound showed an IC50 of 6.1 µM.

Take H-YDHRLLDQS-NH2: half-maximal inhibition in assay [2] (IC50) required 71 µM.

`COc1ccc(/C=C/C(=O)c2ccc(OC)c(OC)c2)c(OC)c1` returned an inhibition in the assay with Bacillus subtilis [1] of 48%.

As to `O=[N+]([O-])c1ccc(OCC(O)CNCCNc2nccc(C(F)(F)F)n2)cc1` (racemic), the inhibition of growth at 200 µM turned out to be 11% in the assay on Escherichia coli and 19% in the assay with Bacillus subtilis [3].

Regarding `COc1cc(/C=N/NC(=O)CCc2ccc(O)cc2)cc(OC)c1OC`, the inhibition of growth at 200 µM in the assay on Escherichia coli was found to be 10%; with Bacillus subtilis [3] it was 44%. Further, the inhibition with Bacillus subtilis [1] worked out at 5%.

`COc1ccc(-c2cc(-c3ccc(OC)c(OC)c3)nc(NS(=O)(=O)c3ccc(N)cc3)n2)c(OC)c1`: the inhibition with Bacillus subtilis [1] turned out to be 3%.

In turn, `Oc1ccccc1CNc1ccc(OCCCCOc2ccc(NCc3ccccc3O)cc2)cc1` had an inhibition with Bacillus subtilis [1] of 45%. Besides, in assay [2], the IC50 was 210 µM.

Turning to `CCNC(=O)Nc1ccc(OCCCCOc2ccc(NC(=O)NCC)cc2)cc1`, the inhibition of growth at 200 µM with Escherichia coli worked out at 17%. In the assay with Bacillus subtilis [1], this compound came in with an inhibition of 52%. Further, the midpoint of inhibition in assay [2], the IC50, lay at 19.8 µM.
